High-throughput results: PubChem BioAssay, several laboratories
This is a sample that favours compounds with a hit; in the whole collection about 3.7% have one here.
EBI2 block – antagonists of human EBI2 receptor; EBI2 beta-arrestin recruitment, luminescence, 7a,25-OHC stimulated; inhibition, % at 5 µM; 360,000 tested, 0.81% active; in the data active = inhibition above about 38%;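 note: enzyme fragment complementation signal reports receptor beta-arrestin coupling in cells; 0% = agonist plus DMSO wells and 100% = wells without agonist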
Target sequence (P32249 whole entry, looked up, the tested form may be a part): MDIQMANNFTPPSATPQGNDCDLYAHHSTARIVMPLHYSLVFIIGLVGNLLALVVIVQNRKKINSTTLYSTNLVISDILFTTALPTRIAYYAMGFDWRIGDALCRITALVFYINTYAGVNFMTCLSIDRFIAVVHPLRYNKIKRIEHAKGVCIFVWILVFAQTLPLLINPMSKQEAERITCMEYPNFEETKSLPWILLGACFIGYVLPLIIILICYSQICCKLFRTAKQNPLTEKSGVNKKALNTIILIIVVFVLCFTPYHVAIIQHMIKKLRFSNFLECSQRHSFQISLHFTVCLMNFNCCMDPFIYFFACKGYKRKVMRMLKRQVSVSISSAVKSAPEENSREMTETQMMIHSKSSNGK
MC4R barr agon – agonists of human melanocortin 4 receptor (MC4R) beta-arrestin; U2OS MC4R beta-arrestin complementation, luminescence; percent of melanotan II response, DMSO zero; 360,000 tested, 0.98% active; activation, % at 8.9 µM;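 active = activation above a per-plate cutoff, the mean activation of sample wells on that plate plus 3 SD, cut at about 8% in these data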
MC4R antag cAMP – antagonists of human melanocortin 4 receptor (MC4R); P32245; MC4R-expressing cells, MTII-stimulated cAMP, LANCE TR-FRET; inhibition, % at 6.5 µM; 360,000 tested, 0.48% active; AID 540295;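 active = inhibition above its plate's cutoff, the mean of tested wells on that plate plus 3 SD, cut at about 29% in these data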;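 note: 0% = Melanotan II alone and 100% = Melanotan II plus saturating MCL0020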
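system = U2OS cells with stable human MC4R expression | also added = Melanotan II challenge after compound preincubation | dosing = one concentration, 6.5 µM nominal | incubation = compound 30 min, challenge 1 h, detection 1 h | measured by = TR-FRET with Eu-cAMP and labeled anti-cAMP, 671 nm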
Exocytosis inh – blocks lytic granule exocytosis | TALL-104 LAMP-1 surface exposure, flow cytometry; cells stimulated with thapsigargin and PMA | inhibition, % at 10 µM | 360,000 tested, 0.66% active;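 active = inhibition above about 55%, limit read from the data; inconclusive = no clear call, values can overlap the other calls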
Myeloid diff 2 – myeloid differentiation induction; 360,000 tested, 1% active; AID 624256; calls only at 10 µM; ER-HoxA9 myeloid progenitors, lysozyme-GFP differentiation, flow cytometry;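 active = normalized GFP-positive differentiation at or above the plate's own cutoff, the solvent-only control mean plus 3 SD; inconclusive = no clear call, values can overlap the other calls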;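 note: cells exposed to compound for four days before flow analysis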
EBI2 conf – EBI2 (human) antagonism, single concentration confirmation. EBI2 beta-arrestin luminescence, 7a,25-OHC antagonism. 2,400 tested, 29% active. inhibition, % at 5 µM. shares compounds with EBI2 block. AID 651997;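 active = inhibition of at least 50%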
EBI2 ag – activates EBI2, counter-screen for EBI2 antagonists; 2,400 tested, under 10 active; AID 652000; shares compounds with EBI2 block; activation, % at 5 µM; EBI2-expressing cells, agonist mode, luminescence, 60 min; 0% vehicle, 100% 7α,25-dihydroxycholesterol control;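 active = activation of at least 50%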
bGal cs – counter-screen for EBI2 antagonists: E. coli beta-galactosidase inhibition | 2,400 tested, 1% active | purified beta-galactosidase, luminescent Galacton Star, 15 min | shares compounds with EBI2 block | AID 652176 | inhibition, % at 5 µM;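 active = replicate-average signal at least 3 plate SD below neutral wells, shown as high inhibition, flagging enzyme-inhibiting false positives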;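 note: 0% = DMSO wells with enzyme and 100% = wells lacking enzyme; higher means stronger loss of beta-gal luminescence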
* = called active by the depositor; i = inactive; ? = inconclusive; / = no result given.

SMILES	EBI2 block	MC4R barr agon	MC4R antag cAMP	Exocytosis inh	Myeloid diff 2	EBI2 conf	EBI2 ag	bGal cs
CCOc1ccc(NC(=O)c2ccc(CC)s2)c([N+](=O)[O-])c1	3	0	-5	2	i	/	/	/
CC(C)(C)c1nc2c(Br)cc(Br)cc2c(=O)o1	-5	-1	6	1	i	/	/	/
CCN1CCN(C(=O)c2cc3cc(F)ccc3[nH]2)CC1	55*	0	-4	-14	i	28	1	2
COc1ccc(NC(=O)CCN2CCN(S(=O)(=O)c3cc(Cl)ccc3Cl)CC2)cc1	48*	1	4	8	i	26	-1	-6
COc1cc(C2CC(=O)Oc3c2c(=O)n(C)c2ccccc32)ccc1O (stereo not given)	-7	-2	21	-2	i	/	/	/
O=C(CN1CCN(S(=O)(=O)c2cccc(Br)c2)CC1)NCCc1cccs1	39*	-1	4	2	i	19	0	6
CCCN(C(=O)CCNC(=O)c1ccc(Cl)cc1)c1c(N)n(Cc2ccccc2)c(=O)[nH]c1=O	-2	0	4	-2	i	/	/	/
CN(C)S(=O)(=O)c1ccc(NCC2COc3ccccc3O2)c([N+](=O)[O-])c1 (stereo not given)	-2	-1	15	1	i	/	/	/
Cc1nc2ccc(S(=O)(=O)NCC(=O)N3CCC(N4CCCCC4)CC3)cc2s1	-6	-1	3	-4	i	/	/	/
NC(=O)c1ccc(=O)n(C2OC(CO)C(O)C2O)c1 (stereo not given)	-1	-1	6	10	i	/	/	/
C/C(=N\NC(=O)c1ccc(COc2ccccc2)cc1)c1ccncc1	-21	-3	12	1	i	/	/	/
Cc1ccc(-c2cc(C#N)c(=O)n(Cc3c(Cl)cccc3Cl)c2)cc1	47*	0	1	0	i	17	1	-7
Cc1ccc(C)c(S(=O)(=O)N2CCN(C(=O)CSc3ccccc3)CC2)c1	57*	-3	-1	3	i	62*	1	6
CCC(=O)NNC(=O)c1cc(COc2cc(Cl)cc(Cl)c2)on1	-1	-1	-10	-1	i	/	/	/
COc1ccc(/C=C/C(=O)NCC(=O)N/N=C/c2cccnc2)cc1	12	-1	-11	-1	i	/	/	/
c1ccc(CCC2Cc3ccccc3N2)cc1 (stereo not given)	-9	1	5	-6	i	/	/	/
CCOC(=O)CC1=C(C(=O)OCC)C(c2cccnc2)C(C#N)=C(N)O1 (stereo not given)	0	-1	10	2	i	/	/	/
CCOC(=O)c1cnn(-c2nc(-c3ccc(C)cc3)cs2)c1C(F)(F)F	45*	0	13	4	i	3	0	-7
CC(=O)c1cccc(Nc2nc(-c3sc(C)nc3C)cs2)c1	52*	1	10	15	i	38	-1	-11
O=C(c1ccc(Cl)cc1)N1CCC(O)(CSc2ccc(Cl)cc2Cl)CC1	66*	2	2	1	i	56*	1	12
O=C(NCC1CCCO1)c1cccc2c1C(=O)c1ccc(N3CCC(Cc4ccccc4)CC3)cc1S2(=O)=O (stereo not given)	-16	0	18	-1	i	/	/	/
COc1ccc(C(=O)C2CCCN(C(=O)c3cccc(N4CCCC4=O)c3)C2)cc1OC (stereo not given)	-4	-1	9	-2	?	/	/	/
O=C(CNC(=O)c1ccc(S(=O)(=O)N2CCCC2)cc1)N/N=C/c1ccc(Cl)cc1	60*	-3	0	1	i	40	1	-1
C/C(=N\NC(=O)c1ccc(Cl)cc1)c1ccccn1	64*	-4	9	18	?	86*	-3	-10
Cc1ccc(S(=O)(=O)N2CCN(C(=O)NCc3ccc(F)cc3)CC2)c(C)c1	68*	-2	-3	19	i	27	1	1
SMILES	EBI2 block	MC4R barr agon	MC4R antag cAMP	Exocytosis inh	Myeloid diff 2	EBI2 conf	EBI2 ag	bGal cs
O=C(/C=C/c1cccc2ccccc12)c1ccncc1	13	-2	13	-1	i	/	/	/
O=C(NCc1ccncc1)c1cc(C(=O)C2CC2)c[nH]1	-8	-2	1	4	i	/	/	/
CCOC(=O)N1CCN(C(=O)c2cc3c(s2)-c2ccccc2OC3)CC1	82*	0	24	2	i	74*	-1	-10
O=C(N/N=C/c1ccccn1)c1ccc(Cl)c(Cl)c1	55*	-7	3	10	i	81*	-1	2
COc1ccc(-n2c(-c3ccco3)nc3c(cnn3-c3ccc(C)cc3)c2=O)cc1	43*	0	0	1	i	38	0	0
Cc1cc(SCCC(=O)O)nc2ccccc12	-1	2	6	1	/	/	/	/
c1ccc(-c2nc3cccnc3nc2-c2ccccc2)cc1	-3	-3	-2	-2	i	/	/	/
O=C(c1ccc(Cl)cc1)N1CCN(C(=O)C2CCCCC2)CC1	60*	-3	2	0	i	17	3	3
Cc1cccc(C(=O)NC(=S)Nc2ccc(S(=O)(=O)N3CCCCC3)cc2)c1	62*	-1	5	-1	i	45	-1	-14
COc1ccc(CC(N)c2csc(NC(=O)NCCc3ccccc3)n2)cc1 (stereo not given)	-5	1	-1	13	i	/	/	/
NC(=O)CSc1nnc(Cc2csc(Nc3ccc(F)cc3)n2)n1Cc1ccccc1	63*	0	7	-4	i	40	0	7
COc1ccc(/C=C/C(=O)Nc2ccc(OC)nc2)cc1	44*	-1	10	-6	i	16	0	1
Cc1cc(NC(=O)c2ccc3c(c2)C(=O)N(Cc2ccccc2)C3=O)no1	47*	5	7	1	i	20	0	5
CCOCCCNS(=O)(=O)c1ccc(NC(=O)C2CC(=O)N(c3ccc(C)cc3)C2)cc1 (stereo not given)	65*	-2	3	-1	i	39	-2	-12
CC(C)(C)C1CCNC(=O)CC1 (stereo not given)	3	1	11	-1	i	/	/	/
